Source: publication PMC4609241 (Molecular imaging and biology : MIB : the official …, 2015)
Where two headings read alike, the source gives them in different places.

Experiments:
Type in all cases: in vivo, mouse
U87 MG tumor [1] = experiment: Autoradiography of resected tissues
Method in brief: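 U87 MG tumour-bearing mice got the 18F-labelled fluorescent PARP1 tracer alone, or the tracer 30 min after Olaparib as a blocking agent. Tumour, brain and muscle were resected, and tumour slices were imaged by autoradiography beside H&E staining. Tissue/muscle ratios were calculated for tumours and brains in the non-blocked and blocked groups.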

Ex vivo blood half-life = settings: tail vein injection, 27 μCi, 100 μl
Method in brief: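 For blood clearance, the tracer was given by tail vein. Blood was collected at 5, 15, 30, 60 and 120 min, weighed and γ-counted, and expressed as %IA/g (n = 4). A weighted t1/2 was derived.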

[2] = test system: U87 MG glioblastoma xenografts; experiment: Small animal PET imaging of U87 MG glioblastoma xenografts
Method in brief: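 Mice carrying U87 MG xenografts in the right shoulder were given 100–200 μl tracer (80–160 mCi/μmol), e.g. 200 μCi in 100 μl 15 % PEG300/85 % 0.9 % saline. PET/CT gave coronal and axial reconstructions, and tumour uptake and SUV were derived. Blocked mice were pre-injected with a 50-fold excess of Olaparib (3.7 μmol in 100 μl of the same vehicle).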

[3] = test system: U87 MG glioblastoma xenografts; experiment: Biodistribution study in tumor xenograft mice
Method in brief: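 Tumour xenograft mice were injected with the tracer, with or without Olaparib pre-injection. Mice were euthanized at 90 min p.i. and organ radioactivity was counted, expressed as %ID/g (n = 4, mean ± SD). Tumour-to-non-target tissue ratios, including tumour/brain and tumour/muscle, were calculated.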

U87 MG tumor [4] = settings: for Tumor to brain ratio: ex vivo
[5] = blocked, pre-injection of Olaparib

Brain to muscle ratio (autoradiography) (U87 MG tumor [1]; Olaparib-blocked mice): 1.02±0.22 | Tumor to muscle ratio (autoradiography) (U87 MG tumor [1]; Olaparib-blocked mice): 2.6±1.6 | Brain to muscle ratio (autoradiography) (U87 MG tumor [1]; non-blocked mice): 0.87± 0.48 | Tumor to muscle ratio (autoradiography) (U87 MG tumor [1]; non-blocked mice): 7.5±0.9 | Blood half-life, weighted t1/2 (Ex vivo blood half-life): 15.6 min | Standardized uptake value (SUV) in U87 MG tumors ([2]; non-blocked): 1.10±0.53 | Uptake in U87 MG tumors ([2]; non-blocked): 0.78±0.1 | Standardized uptake value (SUV) in U87 MG tumors ([2]; pre-injection of an excess of Olaparib (50-fold)): 0.10±0.06 | Tumor to muscle ratio ([3]; 90 min post injection): 4±0.6 | Metabolic stability in vivo (defluorination) ([3]; U87 MG xenograft-bearing mice, bone uptake): quick metabolic defluorination | Tumor to brain tissue ratio ([3]; biodistribution): 12±2.1 | Kidneys uptake [3, 5]: 0.4±0.1 %ID/g | Liver uptake [3, 5]: 2.02± 0.2 %ID/g | Kidneys uptake ([3]; non-blocked): 0.7±0.1 %ID/g | Liver uptake ([3]; non-blocked): 3.8±0.4 %ID/g | Tumor uptake ([3]; positive control group (non-blocked), 90 min p.i.): 0.78±0.1 %ID/g | Tumor to brain ratio (U87 MG tumor [4]; autoradiography): ninefold | Tumor to brain ratio (U87 MG tumor [4]; surface fluorescence imaging): sevenfold
SMILES: CC1=CC(C)=[N+]2C1=Cc1ccc(CCC(=O)N3CCN(C(=O)c4cc(Cc5n[nH]c(=O)c6ccccc56)ccc4F)CC3)n1[B-]2(F)[18F] (stereo not drawn) [[^18F]PARPi-FL]
Lowering of tumor to muscle ratio by blocking (U87 MG tumor [1]; Olaparib blocking): approximately 66% | Overall reduction of tumor uptake in blocked mice (autoradiography) (U87 MG tumor [1]; Olaparib injected 30 min before tracer): 80±12% | Organ uptake / excretion seen by PET ([2]; PET imaging): high uptake in the liver and in the intestinal tract | Reduction of uptake in blocked U87 MG tumors ([3]; blocked U87 MG tumors): 84% | Reduction of tumor uptake in Olaparib-blocked organs (U87 MG tumor [4]; autoradiography): 66±9% | Reduction of tumor uptake in Olaparib-blocked organs (U87 MG tumor [4]; surface fluorescence imaging): 74±12%
